Usually ED50 stands for the midpoint of the dose-response relation. As a reminder, the IC50 is the concentration that inhibits the measured activity by half. As usually defined, the Ki is a measure of affinity in units of concentration, obtained from inhibition or displacement. A word on the Kp: it is tissue or fluid exposure divided by exposure in the circulation. Broadly, the logD is the decadic logarithm of the distribution of all forms, ionised or not, between an organic phase and buffer at a given pH. A high value points to a more lipophilic compound.

1 molecule from ChEMBL document CHEMBL1143088, “Non-acidic pyrazole EP1 receptor antagonists with in vivo analgesic efficacy” (Bioorg Med Chem Lett, 2008) can be followed below.

Data set [1] relates to Rattus norvegicus. The experiment in a line: Reversal of FCA-induced hypersensitivity in orally dosed rat assessed as reduction in weight bearing administered with NMP as vehicle. It counts as functional. To be noted: po. Put shortly:
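Oral dosing in the rat CFA inflammatory pain model was at 1, 3 and 10 mg/kg. The vehicle was 2% NMP, 2% miglyol and 2% solutol–Kleptose in water. Weight bearing was assessed 1 h post-dose. Blood was sampled at 1 h (seven rats), and brain at 10 mg/kg (three rats). ED50 was given in mg/kg.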

In a further data set the target is Cytochrome P450 2C9 (Homo sapiens, UniProt P11712). The experiment in a line: Inhibition of CYP2C9. It counts as ADME.
Sequence of Cytochrome P450 2C9 (P11712 whole entry): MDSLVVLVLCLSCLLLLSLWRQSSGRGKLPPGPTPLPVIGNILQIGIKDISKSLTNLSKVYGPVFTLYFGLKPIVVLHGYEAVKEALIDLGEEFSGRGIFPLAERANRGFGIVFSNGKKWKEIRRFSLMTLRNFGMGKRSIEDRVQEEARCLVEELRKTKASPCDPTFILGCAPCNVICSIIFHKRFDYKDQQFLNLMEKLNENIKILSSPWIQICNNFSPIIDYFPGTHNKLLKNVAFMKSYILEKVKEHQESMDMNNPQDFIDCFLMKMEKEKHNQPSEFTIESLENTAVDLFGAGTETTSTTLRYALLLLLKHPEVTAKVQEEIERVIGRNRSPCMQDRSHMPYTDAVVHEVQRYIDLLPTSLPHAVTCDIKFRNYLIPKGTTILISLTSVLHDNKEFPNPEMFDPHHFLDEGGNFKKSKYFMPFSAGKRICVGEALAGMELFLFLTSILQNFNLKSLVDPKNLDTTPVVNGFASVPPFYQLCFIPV
Another data set deals with Cytochrome P450 2D6 (Homo sapiens, UniProt P10635). Briefly: Inhibition of CYP2D6. It counts as ADME.
Sequence of Cytochrome P450 2D6 (P10635 whole entry): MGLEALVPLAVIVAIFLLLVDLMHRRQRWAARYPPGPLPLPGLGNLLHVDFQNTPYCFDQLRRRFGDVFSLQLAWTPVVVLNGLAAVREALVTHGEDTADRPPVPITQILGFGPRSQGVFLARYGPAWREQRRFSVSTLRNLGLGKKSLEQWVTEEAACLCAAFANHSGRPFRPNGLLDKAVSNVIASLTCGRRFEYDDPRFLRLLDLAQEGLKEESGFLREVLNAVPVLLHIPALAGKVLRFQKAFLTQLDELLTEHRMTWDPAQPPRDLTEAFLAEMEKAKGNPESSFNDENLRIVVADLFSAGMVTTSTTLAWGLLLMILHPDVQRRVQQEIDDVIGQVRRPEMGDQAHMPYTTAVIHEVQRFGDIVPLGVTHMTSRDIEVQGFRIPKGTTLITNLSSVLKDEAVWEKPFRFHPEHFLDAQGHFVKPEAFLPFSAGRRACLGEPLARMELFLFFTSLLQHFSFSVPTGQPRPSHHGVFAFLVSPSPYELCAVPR
In another data set the target is Cytochrome P450 3A4 (Homo sapiens, UniProt P08684). The experiment in a line: Inhibition of CYP3A4. Type of data set: ADME.
Sequence of Cytochrome P450 3A4 (P08684 whole entry): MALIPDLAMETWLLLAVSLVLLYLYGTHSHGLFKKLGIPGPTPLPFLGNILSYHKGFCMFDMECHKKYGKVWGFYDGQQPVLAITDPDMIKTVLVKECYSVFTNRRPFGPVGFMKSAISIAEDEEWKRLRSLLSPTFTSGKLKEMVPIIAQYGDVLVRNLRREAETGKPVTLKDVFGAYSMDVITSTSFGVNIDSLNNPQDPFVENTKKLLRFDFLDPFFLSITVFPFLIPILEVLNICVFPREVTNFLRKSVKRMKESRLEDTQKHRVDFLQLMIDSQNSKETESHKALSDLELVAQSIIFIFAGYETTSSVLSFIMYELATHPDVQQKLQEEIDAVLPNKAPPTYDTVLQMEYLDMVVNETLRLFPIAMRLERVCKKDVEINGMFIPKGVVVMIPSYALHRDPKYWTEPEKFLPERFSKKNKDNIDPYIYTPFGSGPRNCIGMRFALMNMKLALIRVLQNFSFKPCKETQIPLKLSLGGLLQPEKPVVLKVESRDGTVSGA
Data set [2] relates to Blood. Briefly: Drug uptake in FCA-induced hypersensitivity rat blood at 10 mg/kg, po administered with NMP as vehicle. Type of data set: ADME, organism-based. More on the design: dose 10 mg/kg, route oral. The following applies: in vivo, read-out: Drug uptake. An outline of the steps:
(§1)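 CFA inflammatory pain rats dosed orally at 1, 3 and 10 mg/kg in 2% NMP, 2% miglyol, 2% solutol–Kleptose in water; samples taken 1 h post-dose. Blood levels mean of seven rats; brain level at 10 mg/kg only, mean of three rats.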

Data set [3] has as its target T1, Prostaglandin E2 receptor EP1 subtype (Homo sapiens, UniProt P34995).
T1 sequence (P34995 whole entry): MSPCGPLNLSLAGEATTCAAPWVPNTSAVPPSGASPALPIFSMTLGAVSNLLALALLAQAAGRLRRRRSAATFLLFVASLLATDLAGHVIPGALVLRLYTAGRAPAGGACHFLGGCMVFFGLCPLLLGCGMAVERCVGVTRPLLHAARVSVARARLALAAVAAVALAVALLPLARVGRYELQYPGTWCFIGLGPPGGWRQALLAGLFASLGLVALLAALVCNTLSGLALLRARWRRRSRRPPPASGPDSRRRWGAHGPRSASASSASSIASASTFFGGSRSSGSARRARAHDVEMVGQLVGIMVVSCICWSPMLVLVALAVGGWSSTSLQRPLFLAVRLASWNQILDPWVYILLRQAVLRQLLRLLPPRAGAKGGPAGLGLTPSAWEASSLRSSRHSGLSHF
The experiment in a line: Antagonist activity at PGE2-EP1 receptor assessed as PGE2-induced intracellular calcium mobilization. Type of data set: functional, cell-based. (Calcium assays in cells follow changes in intracellular calcium, usually with a dye or a luminescent sensor.)

A short description of data set [4]: Ratio of drug level in brain to blood in FCA-induced hypersensitivity rat at 10 mg/kg, po administered with NMP as vehicle. Type of data set: ADME, organism-based. More on the design: dose 10 mg/kg, route oral. Put shortly: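 CFA inflammatory pain model in rats, oral dosing at 1, 3 and 10 mg/kg in 2% NMP, 2% miglyol and 2% solutol–Kleptose in water. Samples taken 1 h post-dose with the weight-bearing readout. Brain concentration measured at 10 mg/kg only; brain:blood ratio is the mean of three rats, with blood levels the mean of seven.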

The target in another data set is Cytochrome P450 2C19 (Homo sapiens, UniProt P33261). The experiment in a line: Inhibition of CYP2C19. Type of data set: ADME.
Sequence of Cytochrome P450 2C19 (P33261 whole entry): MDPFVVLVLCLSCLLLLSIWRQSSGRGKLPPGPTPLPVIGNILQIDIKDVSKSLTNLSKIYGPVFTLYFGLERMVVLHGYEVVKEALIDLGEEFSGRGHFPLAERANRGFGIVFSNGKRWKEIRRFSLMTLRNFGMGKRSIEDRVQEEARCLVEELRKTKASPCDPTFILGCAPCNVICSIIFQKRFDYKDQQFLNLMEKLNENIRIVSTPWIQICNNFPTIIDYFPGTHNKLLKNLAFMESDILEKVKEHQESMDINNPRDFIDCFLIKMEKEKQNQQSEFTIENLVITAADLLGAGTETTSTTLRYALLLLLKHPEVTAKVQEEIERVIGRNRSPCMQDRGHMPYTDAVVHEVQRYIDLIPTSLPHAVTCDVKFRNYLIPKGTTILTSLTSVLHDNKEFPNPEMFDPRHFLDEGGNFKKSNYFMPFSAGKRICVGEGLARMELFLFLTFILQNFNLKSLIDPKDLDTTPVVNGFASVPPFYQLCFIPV
For data set [5], the system named is Blood. The experiment in a line: Drug uptake in FCA-induced hypersensitivity rat blood at 1 mg/kg, po administered with NMP as vehicle. It counts as ADME, organism-based. More on the design: dose 1 mg/kg, route oral. The following applies: in vivo, read-out: Drug uptake. An outline of the steps: as §1
The target in the next data set is T2, Cytochrome P450 1A2 (Homo sapiens, UniProt P05177).
T2 sequence (P05177 whole entry): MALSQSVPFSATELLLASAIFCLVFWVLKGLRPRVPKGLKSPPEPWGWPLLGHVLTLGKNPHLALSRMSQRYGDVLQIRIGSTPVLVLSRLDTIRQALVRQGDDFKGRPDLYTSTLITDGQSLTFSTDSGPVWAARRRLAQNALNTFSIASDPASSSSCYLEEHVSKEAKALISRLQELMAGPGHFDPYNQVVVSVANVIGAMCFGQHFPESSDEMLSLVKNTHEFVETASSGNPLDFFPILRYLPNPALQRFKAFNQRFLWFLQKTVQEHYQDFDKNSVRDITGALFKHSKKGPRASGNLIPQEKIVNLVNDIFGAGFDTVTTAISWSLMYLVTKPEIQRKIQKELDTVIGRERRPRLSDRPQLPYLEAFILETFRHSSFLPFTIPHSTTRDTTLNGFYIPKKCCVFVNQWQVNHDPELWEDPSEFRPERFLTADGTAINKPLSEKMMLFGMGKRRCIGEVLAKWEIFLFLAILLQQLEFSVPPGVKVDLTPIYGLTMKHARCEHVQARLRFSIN
Briefly: Inhibition of CYP1A2. Type of data set: ADME.

The nature of data set [6]: Distribution coefficient, logD at pH 7.4. Type of data set: physicochemical. To be noted: octanol/water. Put shortly: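 Distribution coefficient between n-octanol and water buffered to pH 7.4; log10 of ratio of equilibrium concentrations of all species.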
In data set [7] the test system is Rattus norvegicus. The experiment in a line: Reversal of FCA-induced hypersensitivity in orally dosed rat assessed as reduction in weight bearing administered with DMSO and PEG400 as vehicle. It counts as functional. To be noted: po. An outline of the steps: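 Rats with CFA-induced inflammatory pain were dosed orally at 1, 3 and 10 mg/kg or 1, 3, 10 and 30 mg/kg. The vehicle was 1% DMSO, 66% PEG400 and 33% water. Weight bearing was read 1 h post-dose and samples were taken then. Brain:blood ratio was measured in the 10 mg/kg group (n=7). ED50 was derived in mg/kg.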

The nature of data set [8]: Ratio of drug level in brain to blood in FCA-induced hypersensitivity rat at 10 mg/kg, po administered with DMSO and PEG400 as vehicle. Type of data set: ADME, organism-based. More on the design: dose 10 mg/kg, route oral. An outline of the steps: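 Rats with CFA-induced inflammatory pain dosed orally at 1, 3, 10 (and 30) mg/kg in 1% DMSO, 66% PEG400, 33% water. Blood and brain sampled 1 h post-dose, alongside the weight-bearing readout. Brain:blood ratio taken from the 10 mg/kg group, mean of seven rats.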

In another data set the test system is Brain. Briefly: Drug uptake in FCA-induced hypersensitivity rat brain at 10 mg/kg, po administered with NMP as vehicle. Type of data set: ADME, organism-based. More on the design: dose 10 mg/kg, route oral. The following applies: read-out: Drug uptake, in vivo. An outline of the steps:
as §1

In data set [9] the target is T1, Prostaglandin E2 receptor EP1 subtype. The experiment in a line: Displacement of [3H]PGE2 from human PGE2-EP1 receptor expressed in CHO-K1 cells. It counts as cell-based. A general note: Loss of bound radioactivity is the signal in a displacement assay; it reports binding, not function.
For data set [10] the target is unchanged. Briefly: Antagonist activity at PGE2-EP1 receptor assessed as PGE2-induced response by schild analysis. It counts as functional. To be noted: read-out: pA2 (converted).
The target in data set [11] is T3, Prostaglandin E2 receptor EP3 subtype (Homo sapiens, UniProt P43115).
T3 sequence (P43115 whole entry): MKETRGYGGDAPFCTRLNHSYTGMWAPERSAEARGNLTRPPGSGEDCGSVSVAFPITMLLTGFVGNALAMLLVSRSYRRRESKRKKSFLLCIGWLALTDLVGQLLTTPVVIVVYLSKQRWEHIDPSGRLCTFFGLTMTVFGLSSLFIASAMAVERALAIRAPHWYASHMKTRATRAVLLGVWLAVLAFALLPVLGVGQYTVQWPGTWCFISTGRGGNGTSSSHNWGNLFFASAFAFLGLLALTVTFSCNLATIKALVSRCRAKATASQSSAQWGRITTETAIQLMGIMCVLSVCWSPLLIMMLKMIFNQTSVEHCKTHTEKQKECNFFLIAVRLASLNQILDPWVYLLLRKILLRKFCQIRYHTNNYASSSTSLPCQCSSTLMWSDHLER
The experiment in a line: Antagonist activity at PGE2-EP3 receptor assessed as PGE2-induced intracellular calcium mobilization. Type of data set: functional, cell-based.

For data set [12], the system named is Blood. The experiment in a line: Drug uptake in FCA-induced hypersensitivity rat blood at 3 mg/kg, po administered with NMP as vehicle. The following applies: in vivo.

Structures are written as SMILES. Bounds are passed on as bounds.

`Cc1cc(NC(=O)OC(C)C)nn1Cc1cc(Cl)ccc1OCc1ccccc1`: the ED50 in the data set with Rattus norvegicus [1] worked out at 4.6 mg/kg; in the data set with Rattus norvegicus [7] it was 1.89 mg/kg. Besides, the IC50 is 17 µM against Cytochrome P450 2C9; more than 100 µM on Cytochrome P450 2D6; more than 81 µM against Cytochrome P450 3A4; more than 100 µM against Cytochrome P450 2C19; 7.8 µM on Cytochrome P450 1A2; 0.0316 µM in [9]. The concentration in the data set with Blood [2] is 1400 nM; in the data set on Blood [5] it was 153 nM; in the data set on Brain, 3330 nM; with Blood [12], 749 nM. Also, the results for the Ki in data set [3] and in data set [11] were 0.0501 µM and more than 10 µM, respectively. The Kp in data set [4] was 2.2; in [8] it was 1.73. Besides, the logD in data set [6] is more than 3.7. In data set [10], the Kb is 0.00794 µM.
